# Assay results gathered from unrelated publications.
# Compare with care: the assays were run in different laboratories.
# Cell line: HT-29
# Read-out: cell growth or viability
Compound,test,setting,endpoint,value
CCCCCCCC(=O)SCC/C=C/[C@@H]1CC(=O)NCc2nc(cs2)C2=N[C@@](C)(CS2)C(=O)N[C@@H](C(C)C)C(=O)O1,resazurin,48 h,IC50,0.0162 µM
COc1cc2c(c3c1C(=O)C[C@@H](c1ccccc1)O3)[C@H]1[C@@H](O2)OC(C)(C)[C@@H]1OC(C)=O,SRB,72 h,IC50,> 10 µM
c1ccc2c(c1)[I+]c1ccccc1-2,trypan blue,48 h,IC50,~0.1 µM
COc1ccc2[nH]cc(CCNc3nccc(Nc4cccc5c4ccn5C)n3)c2c1,fluorescence,72 h,IC50,0.0039 µM
COc1cc2c(O[C@@H]3O[C@H](CO)[C@@H](O)[C@H](O)[C@H]3O)c3c(c(-c4ccc5c(c4)OCO5)c2cc1OC)C(=O)OC3,,,IC50,12 µM
O=C(N/N=C1\C(=O)N(Cc2ccccc2)c2ccc(Br)cc21)c1cc2ccccc2[nH]1,,,IC50,2.26 µM
N.N.[Cl][Pt][Cl],SRB,48 h,IC50,20 µM
COc1ccc2c(c1)/C(=N/NC(=O)c1cc3ccccc3[nH]1)C(=O)N2Cc1ccccc1,,,IC50,2.28 µM
COc1c2c(cc3c1OCO3)[C@]13C=C[C@H](OC)C[C@@H]1[N@](C2)C[C@H]3OC(=O)c1ccoc1,WST-1,,IC50,> 10 µM
O=C(N/N=C1\C(=O)N(Cc2ccccc2)c2ccc(F)cc21)c1cc2ccccc2[nH]1,,30 µM,inhibition,94.3%
COc1c2c(cc3c1OCO3)[C@]13C=C[C@H](OC)C[C@@H]1[N@](C2)C[C@H]3OC(=O)c1ccc2ccccc2c1,WST-1,,IC50,> 10 µM
